Key:
[1] = target: Serine/threonine-protein kinase 10 (Homo sapiens) (UniProt O94804); assay: Inhibition of LOK at 1 uM
How it was run: (§1)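 Single-concentration screen on the Ambit KINOMEscan platform, run against a panel of 250–400 kinases. Per-kinase inhibition was also summarized as S(90), the fraction of kinases inhibited by more than 90%.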

[2] = target: T1, Rhodopsin kinase GRK7 (Homo sapiens) (UniProt Q8WTQ7); assay: Inhibition of GRK7 at 1 uM
T1 sequence (whole entry): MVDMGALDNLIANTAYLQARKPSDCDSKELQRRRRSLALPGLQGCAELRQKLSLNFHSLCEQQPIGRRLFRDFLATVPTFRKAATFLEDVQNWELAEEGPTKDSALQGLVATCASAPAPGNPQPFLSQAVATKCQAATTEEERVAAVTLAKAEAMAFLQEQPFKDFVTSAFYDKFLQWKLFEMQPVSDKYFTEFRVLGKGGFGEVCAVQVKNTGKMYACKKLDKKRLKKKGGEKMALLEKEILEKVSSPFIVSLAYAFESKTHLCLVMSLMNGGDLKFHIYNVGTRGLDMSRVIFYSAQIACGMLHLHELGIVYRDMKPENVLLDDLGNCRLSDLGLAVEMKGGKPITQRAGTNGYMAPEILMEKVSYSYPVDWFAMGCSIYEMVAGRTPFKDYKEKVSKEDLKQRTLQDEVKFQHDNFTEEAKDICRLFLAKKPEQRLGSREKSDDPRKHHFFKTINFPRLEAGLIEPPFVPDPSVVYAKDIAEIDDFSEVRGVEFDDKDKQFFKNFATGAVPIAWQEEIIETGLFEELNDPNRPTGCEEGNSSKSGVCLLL

[3] = target: Insulin receptor (Homo sapiens) (UniProt P06213); assay: Inhibition of INSR at 1 uM; how it was run: as §1
[4] = target: Casein kinase II subunit alpha (Homo sapiens) (UniProt P68400); assay: Inhibition of CSNK2A1 at 1 uM
How it was run: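 Single-concentration screen using Ambit Bioscience KINOMEscan technology across a panel of 250–400 kinases. Per-kinase inhibition from this screen was summarized as S(90), the fraction of kinases inhibited by more than 90%.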

[5] = target: Mitogen-activated protein kinase 6 (Homo sapiens) (UniProt Q16659); assay: Inhibition of ERK3 at 1 uM
[6] = target: Serine/threonine-protein kinase MRCK alpha (Homo sapiens) (UniProt Q5VT25); assay: Inhibition of MRCKA at 1 uM
How it was run: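 Kinase-panel screen using KINOMEscan technology, with 250–400 kinases per panel. Each compound was tested at a single concentration, and inhibition of each kinase was recorded. Selectivity was summarised as S(90), the fraction of kinases inhibited by more than 90%.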

[7] = system: T2, Receptor-type tyrosine-protein kinase FLT3 (Homo sapiens), P36888 [N841I]; assay: Inhibition of FLT3 N841I mutant at 1 uM; how it was run: as §1
T2 sequence (whole entry): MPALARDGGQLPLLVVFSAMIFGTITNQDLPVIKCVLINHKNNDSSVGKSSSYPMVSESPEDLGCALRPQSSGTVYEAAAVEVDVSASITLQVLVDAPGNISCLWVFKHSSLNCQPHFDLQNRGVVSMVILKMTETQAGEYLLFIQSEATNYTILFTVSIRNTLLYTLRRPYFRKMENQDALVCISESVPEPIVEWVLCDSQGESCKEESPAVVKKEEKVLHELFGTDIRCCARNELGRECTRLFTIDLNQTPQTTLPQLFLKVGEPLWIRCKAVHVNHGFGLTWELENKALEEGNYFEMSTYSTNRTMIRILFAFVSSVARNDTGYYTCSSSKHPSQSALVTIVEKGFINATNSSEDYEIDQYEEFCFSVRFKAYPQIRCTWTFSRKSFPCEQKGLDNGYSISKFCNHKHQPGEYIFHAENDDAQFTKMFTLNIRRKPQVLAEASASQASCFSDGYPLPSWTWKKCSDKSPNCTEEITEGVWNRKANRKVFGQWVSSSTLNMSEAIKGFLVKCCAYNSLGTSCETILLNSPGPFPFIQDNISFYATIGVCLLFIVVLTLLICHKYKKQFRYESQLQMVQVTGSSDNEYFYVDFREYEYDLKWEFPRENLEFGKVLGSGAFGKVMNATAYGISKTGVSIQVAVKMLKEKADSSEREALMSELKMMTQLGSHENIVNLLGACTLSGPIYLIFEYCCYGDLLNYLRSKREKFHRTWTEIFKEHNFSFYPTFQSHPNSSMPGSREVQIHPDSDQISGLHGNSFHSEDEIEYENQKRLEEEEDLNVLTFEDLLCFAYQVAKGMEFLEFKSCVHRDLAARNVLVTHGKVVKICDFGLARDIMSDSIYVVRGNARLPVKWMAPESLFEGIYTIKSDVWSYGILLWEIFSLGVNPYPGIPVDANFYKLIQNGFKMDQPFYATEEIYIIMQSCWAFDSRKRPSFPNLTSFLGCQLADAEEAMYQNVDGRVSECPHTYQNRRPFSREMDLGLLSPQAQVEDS

[8] = target: Tyrosine-protein kinase Yes (Homo sapiens) (UniProt P07947); assay: Inhibition of YES at 1 uM
[9] = target: LIM domain kinase 1 (Homo sapiens) (UniProt P53667); assay: Inhibition of LIMK1 at 1 uM; how it was run: as §1
Chain of LIM domain kinase 1 (Homo sapiens) (P53667 whole entry, looked up, the tested form may be a part): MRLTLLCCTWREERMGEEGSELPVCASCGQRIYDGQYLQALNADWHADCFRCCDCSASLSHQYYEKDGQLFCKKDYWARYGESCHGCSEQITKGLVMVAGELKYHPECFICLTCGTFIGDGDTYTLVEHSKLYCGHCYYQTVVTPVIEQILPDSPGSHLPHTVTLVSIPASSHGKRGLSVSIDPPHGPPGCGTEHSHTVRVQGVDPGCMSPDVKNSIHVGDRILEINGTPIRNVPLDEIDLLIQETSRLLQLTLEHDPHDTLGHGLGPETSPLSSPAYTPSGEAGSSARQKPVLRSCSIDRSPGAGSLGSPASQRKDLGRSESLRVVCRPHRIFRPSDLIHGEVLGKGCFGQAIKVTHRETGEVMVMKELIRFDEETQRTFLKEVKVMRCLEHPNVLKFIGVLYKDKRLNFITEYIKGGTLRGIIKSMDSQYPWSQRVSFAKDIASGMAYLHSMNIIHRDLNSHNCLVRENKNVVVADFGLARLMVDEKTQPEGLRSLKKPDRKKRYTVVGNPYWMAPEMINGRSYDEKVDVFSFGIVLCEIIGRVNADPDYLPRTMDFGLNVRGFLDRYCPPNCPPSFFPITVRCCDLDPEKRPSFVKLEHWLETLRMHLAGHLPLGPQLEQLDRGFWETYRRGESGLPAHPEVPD

Chain of Casein kinase II subunit alpha (Homo sapiens) (P68400 whole entry, looked up): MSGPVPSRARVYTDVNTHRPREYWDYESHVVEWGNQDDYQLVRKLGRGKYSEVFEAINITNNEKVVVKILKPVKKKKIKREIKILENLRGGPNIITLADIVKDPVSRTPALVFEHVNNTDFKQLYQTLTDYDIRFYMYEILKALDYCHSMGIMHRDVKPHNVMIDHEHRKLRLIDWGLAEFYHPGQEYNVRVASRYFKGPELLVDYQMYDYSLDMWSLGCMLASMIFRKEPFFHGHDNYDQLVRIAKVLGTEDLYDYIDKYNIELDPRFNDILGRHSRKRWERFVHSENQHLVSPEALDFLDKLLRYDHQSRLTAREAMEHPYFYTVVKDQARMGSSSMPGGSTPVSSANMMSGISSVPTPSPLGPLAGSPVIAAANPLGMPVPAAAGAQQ
Chain of Tyrosine-protein kinase Yes (Homo sapiens) (P07947 2-543 limits assumed): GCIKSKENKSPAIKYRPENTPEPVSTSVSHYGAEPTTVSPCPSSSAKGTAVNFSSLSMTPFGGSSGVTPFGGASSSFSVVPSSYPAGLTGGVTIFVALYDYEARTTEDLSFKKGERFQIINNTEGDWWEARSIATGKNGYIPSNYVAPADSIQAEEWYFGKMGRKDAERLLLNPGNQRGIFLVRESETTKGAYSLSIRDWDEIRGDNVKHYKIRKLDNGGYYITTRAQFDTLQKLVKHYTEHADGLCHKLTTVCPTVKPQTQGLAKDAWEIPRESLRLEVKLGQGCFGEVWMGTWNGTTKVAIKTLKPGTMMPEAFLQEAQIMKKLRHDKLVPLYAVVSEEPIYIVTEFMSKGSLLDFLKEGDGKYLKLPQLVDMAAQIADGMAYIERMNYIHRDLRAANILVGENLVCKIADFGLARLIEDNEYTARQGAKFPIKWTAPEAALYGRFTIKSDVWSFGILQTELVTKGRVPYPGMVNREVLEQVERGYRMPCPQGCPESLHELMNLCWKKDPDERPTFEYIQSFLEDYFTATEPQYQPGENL
Chain of Serine/threonine-protein kinase 10 (Homo sapiens) (O94804 whole entry, looked up): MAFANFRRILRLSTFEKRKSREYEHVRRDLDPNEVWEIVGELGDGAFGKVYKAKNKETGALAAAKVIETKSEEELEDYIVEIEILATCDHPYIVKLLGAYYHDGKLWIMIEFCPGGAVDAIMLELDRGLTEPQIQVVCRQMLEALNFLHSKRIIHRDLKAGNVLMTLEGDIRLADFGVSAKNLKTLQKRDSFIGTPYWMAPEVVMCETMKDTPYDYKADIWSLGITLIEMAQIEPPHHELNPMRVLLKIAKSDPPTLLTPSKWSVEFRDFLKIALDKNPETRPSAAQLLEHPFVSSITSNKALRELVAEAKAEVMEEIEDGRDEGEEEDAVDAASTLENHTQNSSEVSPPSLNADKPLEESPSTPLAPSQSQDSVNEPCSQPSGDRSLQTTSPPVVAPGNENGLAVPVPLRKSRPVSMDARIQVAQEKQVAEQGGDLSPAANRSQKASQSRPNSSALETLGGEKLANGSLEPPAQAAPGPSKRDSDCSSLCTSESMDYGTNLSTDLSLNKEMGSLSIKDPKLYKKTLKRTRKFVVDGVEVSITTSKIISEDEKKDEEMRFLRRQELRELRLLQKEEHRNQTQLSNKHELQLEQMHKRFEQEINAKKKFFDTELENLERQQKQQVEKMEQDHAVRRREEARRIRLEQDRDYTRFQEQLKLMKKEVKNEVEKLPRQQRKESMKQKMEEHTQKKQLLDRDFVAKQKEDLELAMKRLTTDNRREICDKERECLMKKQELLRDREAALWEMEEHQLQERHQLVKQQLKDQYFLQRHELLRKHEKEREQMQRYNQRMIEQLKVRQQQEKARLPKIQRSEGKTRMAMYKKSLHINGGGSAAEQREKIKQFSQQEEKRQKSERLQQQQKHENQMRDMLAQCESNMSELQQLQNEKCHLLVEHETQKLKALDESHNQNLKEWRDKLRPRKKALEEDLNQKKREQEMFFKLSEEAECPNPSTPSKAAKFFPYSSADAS
Chain of Insulin receptor (Homo sapiens) (P06213 28-758 limits assumed): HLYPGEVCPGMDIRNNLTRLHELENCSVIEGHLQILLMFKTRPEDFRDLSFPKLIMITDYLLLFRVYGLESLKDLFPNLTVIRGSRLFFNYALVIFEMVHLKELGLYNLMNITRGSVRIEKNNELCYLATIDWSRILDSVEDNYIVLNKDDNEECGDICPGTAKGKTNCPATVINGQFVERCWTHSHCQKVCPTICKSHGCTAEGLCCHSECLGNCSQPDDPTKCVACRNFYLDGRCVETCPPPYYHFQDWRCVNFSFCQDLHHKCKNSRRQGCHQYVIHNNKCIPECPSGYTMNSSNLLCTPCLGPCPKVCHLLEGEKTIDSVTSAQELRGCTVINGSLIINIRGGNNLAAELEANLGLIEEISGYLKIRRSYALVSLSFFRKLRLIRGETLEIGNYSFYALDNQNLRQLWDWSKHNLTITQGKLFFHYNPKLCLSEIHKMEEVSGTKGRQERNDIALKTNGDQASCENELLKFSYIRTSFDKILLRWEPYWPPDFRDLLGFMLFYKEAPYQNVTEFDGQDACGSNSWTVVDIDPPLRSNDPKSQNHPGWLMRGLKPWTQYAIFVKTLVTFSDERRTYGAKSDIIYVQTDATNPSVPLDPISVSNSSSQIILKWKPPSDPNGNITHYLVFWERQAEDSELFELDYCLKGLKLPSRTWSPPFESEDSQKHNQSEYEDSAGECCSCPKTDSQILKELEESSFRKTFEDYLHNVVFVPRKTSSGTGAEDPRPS
Chain of Insulin receptor (Homo sapiens) (P06213 763-1382 limits assumed): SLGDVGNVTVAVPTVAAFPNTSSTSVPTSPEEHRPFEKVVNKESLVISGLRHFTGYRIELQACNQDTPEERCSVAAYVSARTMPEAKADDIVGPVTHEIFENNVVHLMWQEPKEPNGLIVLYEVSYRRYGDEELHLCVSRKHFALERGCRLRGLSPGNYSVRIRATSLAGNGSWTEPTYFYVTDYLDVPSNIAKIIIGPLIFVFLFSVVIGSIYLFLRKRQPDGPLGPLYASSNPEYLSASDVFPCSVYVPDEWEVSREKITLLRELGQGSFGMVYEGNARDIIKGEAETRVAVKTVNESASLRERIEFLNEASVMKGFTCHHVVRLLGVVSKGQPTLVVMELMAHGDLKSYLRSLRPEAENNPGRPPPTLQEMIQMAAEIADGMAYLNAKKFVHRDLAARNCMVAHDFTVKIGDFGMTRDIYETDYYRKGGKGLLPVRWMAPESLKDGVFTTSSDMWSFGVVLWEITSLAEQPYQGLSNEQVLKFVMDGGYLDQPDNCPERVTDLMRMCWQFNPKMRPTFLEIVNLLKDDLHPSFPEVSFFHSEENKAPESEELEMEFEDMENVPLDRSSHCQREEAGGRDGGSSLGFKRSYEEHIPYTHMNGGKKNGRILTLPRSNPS
Chain of Mitogen-activated protein kinase 6 (Homo sapiens) (Q16659 whole entry): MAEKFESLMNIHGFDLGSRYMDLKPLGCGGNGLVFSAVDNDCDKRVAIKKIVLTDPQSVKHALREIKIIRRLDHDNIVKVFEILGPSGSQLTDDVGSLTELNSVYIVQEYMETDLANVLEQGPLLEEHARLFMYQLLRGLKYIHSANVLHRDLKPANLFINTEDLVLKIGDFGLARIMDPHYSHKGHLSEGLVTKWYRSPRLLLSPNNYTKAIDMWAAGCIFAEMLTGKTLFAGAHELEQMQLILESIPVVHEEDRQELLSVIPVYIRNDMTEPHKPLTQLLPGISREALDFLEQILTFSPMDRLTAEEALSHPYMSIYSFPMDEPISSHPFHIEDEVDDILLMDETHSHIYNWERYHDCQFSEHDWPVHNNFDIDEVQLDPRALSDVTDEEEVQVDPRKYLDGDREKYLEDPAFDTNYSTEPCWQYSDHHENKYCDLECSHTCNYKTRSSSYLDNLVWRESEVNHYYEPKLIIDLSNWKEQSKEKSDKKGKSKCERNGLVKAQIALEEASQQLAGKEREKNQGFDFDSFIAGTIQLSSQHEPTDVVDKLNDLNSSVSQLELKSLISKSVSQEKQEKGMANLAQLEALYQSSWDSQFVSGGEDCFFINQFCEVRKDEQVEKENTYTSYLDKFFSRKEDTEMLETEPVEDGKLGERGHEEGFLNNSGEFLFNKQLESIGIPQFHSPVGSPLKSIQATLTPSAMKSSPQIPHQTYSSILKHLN

Row | inhibition [1] | inhibition [2] | inhibition [3] | inhibition [4] | inhibition [5] | inhibition [6] | inhibition [7] | inhibition [8] | inhibition [9] | Structure (SMILES)
1 | < 50% | < 50% | < 50% | < 50% | < 50% | < 50% | 93% | < 50% | < 50% | CN1CCN(c2ccc(-c3cnc4c(c3)N(Cc3cc(Cl)ccc3Cl)CCN4)cn2)CC1
2 | < 50% | < 50% | < 50% | < 50% | < 50% | < 50% | < 50% | < 50% | < 50% | CN1CCN(c2ccc(-c3cnc4c(c3)N(Cc3cc(Cl)ccc3C(F)(F)F)CCN4)cn2)CC1
3 | < 50% | – | < 50% | < 50% | – | < 50% | < 50% | < 50% | < 50% | COC1CCN(C(=O)c2ccc(-c3cnc4c(c3)N(Cc3cc(Cl)ccc3C(F)(F)F)CCN4)cc2)CC1
4 | < 50% | – | < 50% | < 50% | – | < 50% | < 50% | < 50% | < 50% | O=C(c1ccc(-c2cnc3c(c2)N(Cc2cc(Cl)ccc2C(F)(F)F)CCN3)cc1)N1CCCCC1
5 | 66% | 67% | < 50% | < 50% | < 50% | < 50% | 100% | < 50% | < 50% | FC(F)(F)c1ccc(Cl)cc1CN1CCNc2ncc(-c3ccnc(N4CCNCC4)c3)cc21
6 | < 50% | < 50% | < 50% | < 50% | < 50% | < 50% | 92% | < 50% | < 50% | CC(=O)N1CCN(c2cc(-c3cnc4c(c3)N(Cc3cc(Cl)ccc3C(F)(F)F)CCN4)ccn2)CC1
7 | < 50% | – | < 50% | < 50% | – | < 50% | < 50% | < 50% | < 50% | O=C(O)c1ccc(-c2cnc3c(c2)N(Cc2cc(Cl)ccc2C(F)(F)F)CCN3)cc1
8 | < 50% | – | < 50% | < 50% | – | < 50% | 96.1% | < 50% | < 50% | O=C(c1ccc(-c2cnc3c(c2)N(Cc2cc(Cl)ccc2C(F)(F)F)CCN3)cc1)N1CCC(N2CCCC2)CC1
9 | < 50% | < 50% | < 50% | < 50% | < 50% | < 50% | 83% | < 50% | < 50% | CN1CCN(c2ccc(-c3cnc4c(c3)N(Cc3c(F)ccc(F)c3Cl)CCN4)cn2)CC1
10 | < 50% | < 50% | < 50% | < 50% | < 50% | < 50% | 84.6% | < 50% | < 50% | CN1CCN(c2ccc(-c3cnc4c(c3)N(Cc3cc(F)ccc3F)CCN4)cn2)CC1

Source: ChEMBL document CHEMBL1165965, “Synthesis and structure-activity relationships of 1,2,3,4-tetrahydropyrido[2,3-b]pyrazines as potent and selective inhibitors of the anaplastic lymphoma kinase” (Bioorg Med Chem, 2010)
